# Assay outcomes: PubChem, several laboratories
# Sampled rows, rich in hits. Any-hit rate of the full collection: about 9.2%.
# HCT116 PTEN-null: growth suppression of PTEN-null HCT116, primary screen, cell-based, CellTiter-Glo. HCT116 PTEN-null viability, 60 h; hits give low values. viability, % at 10 µM. 1.2% of 140,000 active. AID 827, 2007;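 active = viability at or below a set limit, 4 SD under the median of all tested compounds, cut at about 3.7% in these data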;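 note: PTEN knockout HCT116 line with beta catenin targeted HCT116 as companion control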
# Dynein transport: inhibitors of GR-EGFP nuclear translocation, primary screen, dynein cargo transport inhibitor project, imaging, high-content, 3617.4 mouse cells | test concentration mostly 20 µM; stimulated with dexamethasone, 1 µM; hits give low values | z-score, hits read low | 0.47% of 220,000 active;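 active = plate z-score of nuclear minus cytoplasmic receptor signal below a set negative limit, without overly bright fluorescence or cell loss, cut at about -3.5 in these data, passing the limit was not always enough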;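 note: z-score of nuclear minus cytoplasmic ring GR-EGFP intensity difference per well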
#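 Buffer or medium: tet-free, stripped-serum medium; Also added: dexamethasone, 1.0 µM final; Technique: high-content fluorescence imaging after fixation; Times: 48 h induction, 1 h compound, 30 min dex at 37 °C; Read-out: per-cell GR-EGFP intensity, nucleus versus surrounding cytoplasmic ring, well-averaged.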
# Autophagy HCS: autophagy modulators in MEF cells, primary screen, imaging, high-content, MEF GFP-LC3; MEF GFP-LC3 puncta imaging; test concentration mostly 10 µM; calls only at 10 µM (by protocol); 0.98% of 190,000 active;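 active = percentage of spot-positive cells more than 3 SD above its plate mean, without a fluorescence outlier flag or 80% toxicity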;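 note: spot-positive cell cutoff set from DMSO-treated cells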
# bCat KO growth: primary screen for growth suppressors in beta-catenin knockout HCT116 cells (colon tumor, human); HCT116 beta-catenin knockout viability, CellTiter-Glo, 60 h; hits give low values; viability, % at 10 µM; 1.5% of 140,000 active; AID 818, 2007;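 active = viability at or under a set limit, the compound median less 4 SD, cut at about 6% in these data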;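 note: 0% = Hyamine 1622 control at 20 µM and 100% = untreated cell control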
# Lmaj promast: Leishmania major promastigote growth inhibition, primary screen. Leishmania major promastigotes, resazurin fluorescence viability. 9% of 200,000 active. inhibition, % at 10 µM; in the data active = inhibition above about 50%;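 note: promastigotes grown with compound for 44 hours at 28 °C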
# * marks the source's active call; other numbers are inactive results; i = inactive; . = no result given; + = active, no number.
SMILES,HCT116 PTEN-null,Dynein transport,Autophagy HCS,bCat KO growth,Lmaj promast
O=C(CSCCO)Nc1ccc([N+](=O)[O-])cc1,.,0.11,i,.,-7
CC1=C(NCCc2ccccc2)CCC1=O,96,0.042,i,93,64*
CCOc1ccccc1/C=N/NC(=O)c1cccc(S(=O)(=O)N(CC)CC)c1,.,-0.0028,i,.,-2
CCOC(=O)N1CCN(C(=O)C2CCN(S(=O)(=O)c3cc(Cl)ccc3Cl)CC2)CC1,84,0.12,i,94,99*
OC(COc1ccccc1)CN1CCN(CC(O)COc2ccccc2)CC1 (stereo not drawn),.,1.4,i,.,87*
Cc1cc(C)n2nc(SCc3nnc(SCCCCl)o3)nc2n1,91,0.89,i,72,0
CN(CCOC(=O)c1cccc(F)c1)Cc1ccccc1,105,-0.088,i,96,0
CC(=O)N(Cc1ccc(F)cc1)C1=C(NCc2ccccc2)C(=O)c2ccccc2C1=O,1.2*,0.48,i,1.4*,100*
O=C1c2ccccc2C(=O)N1CC#CCN1CCN(C2CCCCC2)CC1,106,3.8,i,91,16
CCN1CCn2c3c(c4cc(Cl)ccc42)CCCC31 (stereo not drawn),74,0.37,i,77,54*
C/C(CC(=O)Nc1ccc(Cl)c(C(F)(F)F)c1)=N\NC(=O)c1ccccc1O,49,-0.039,i,65,-10
O=C(C1=NN[C@@H]2C(=O)N(Cc3ccccc3)C(=O)[C@H]12)c1ccc([N+](=O)[O-])cc1,.,0.9,.,.,.
O=C(c1cc2ccccc2oc1=O)N(c1ccc(Cl)cc1)C1C=CS(=O)(=O)C1 (stereo not drawn),70,-0.62,i,75,61*
CC(C)(C)n1nnnc1C(c1cccnc1)N1CCN(c2ccccc2F)CC1 (stereo not drawn),94,-1.1,i,92,5
CCOC(=O)c1sc(NC(=O)c2c(C)noc2C)c(C(=O)OCC)c1C,.,-0.029,+,.,-4
CCNS(=O)(=O)c1ccc(CCC(N)=O)cc1,.,1.1,i,.,-1
Cc1cccc(NC(=S)N/N=C2\CC(C)(C)Oc3ccc(O)cc32)c1,3.8*,0.51,i,3.9*,39
O=C(O)C(Cc1cc(Cl)ccc1Cl)Sc1nc2ccccc2[nH]1 (stereo not drawn),.,-0.64,.,.,.
CCc1cccc(CC)c1NC(=O)COC(=O)c1cccc(S(=O)(=O)N2CCc3ccccc3C2)c1,69,-0.94,i,72,-6
Cc1c(Cl)cccc1NC(=O)CCCn1cnc([N+](=O)[O-])n1,.,1.9,i,.,50
Cc1nc(NCC2CCCO2)c2nnn(Cc3c(F)cccc3Cl)c2n1 (stereo not drawn),.,-0.33,i,.,27
CCOC(=O)c1ccccc1NC(=O)/C(C)=C/C(=O)O,96,-0.79,i,101,-2
CC(C)C(=O)Nc1sc2c(c1-c1nc3ccccc3[nH]1)CCCC2,77,-0.26,i,79,61*
Cc1cc(C)nc(NC(N)=NCCc2c[nH]c3ccccc23)n1,.,-0.46,i,.,78*
CCN(CCNC(=O)C1CCN(Cc2nc(-c3ccc(Cl)cc3)oc2C)CC1)c1ccccc1,1.6*,4,+,1.1*,38
SMILES,HCT116 PTEN-null,Dynein transport,Autophagy HCS,bCat KO growth,Lmaj promast
COc1ccc(NC(=O)C2CCC(C(C)(C)C)CC2)cc1S(=O)(=O)N1CCCCC1 (stereo not drawn),56,-0.26,i,61,99*
C=CCOc1ccc(CNC(C)(C)CO)cc1OC,90,0.42,i,93,-5
CCN(CC)CCNC(=O)C(=O)Nc1ccc(C(=O)OC)cc1,.,0.75,.,.,.
Cc1c(/C=C2\SC(=Nc3cccc(C(=O)O)c3)NC2=O)c2ccccc2n1C,.,-1,.,.,.
COc1cc(NC(=O)COC(=O)c2cnccn2)c(C)cc1[N+](=O)[O-],.,-0.12,.,.,.
C/C(=C\C(=O)c1cccnc1)Nc1ccc(O)cc1,95,-0.22,i,97,99*
O=C(Nc1ccc(OCc2ccccc2)cc1)c1ccccc1,.,0.069,i,.,-7
COC(=O)c1sc2cc([N+](=O)[O-])cc(SCC(C)C)c2c1N,92,-0.53,+,85,-6
CCOc1ccc(Cn2c3ccc(OC)cc3c3nc4ccccc4nc32)cc1OC,82,-0.81,+,82,10
COc1cccc(NC(=O)CNC(=O)c2ccccc2)c1,94,1.1,i,87,-1
C=CCNC(=O)CN(c1cc(Cl)ccc1OC)S(=O)(=O)c1ccc(C)c([N+](=O)[O-])c1,.,-0.68,i,.,-5
CCN(CC)c1ccc2cc(S(=O)(=O)c3ccc(C)cc3)c(=O)oc2c1,82,0.027,i,95,96*
CS(=O)(=O)N(CC(=O)Nc1ccccc1Sc1ccccc1)c1ccc(F)cc1,71,-0.49,i,65,76*
O=C(CN1CCN(c2ncccn2)CC1)N1CCN(C(c2ccccc2)c2ccccc2)CC1,.,2.4,i,.,98*
O=C(Nc1ccccc1)c1sc2cc(C(F)(F)F)cnc2c1-c1cccs1,65,-0.59,i,96,59*
Cc1ccccc1OCC(=O)NCCN1CCCC1,96,5.1,i,88,-2
O=C(Nc1cnccn1)Nc1ccc(Cl)cc1Cl,.,-0.58,i,.,0
CC(C)(C)c1ccc(C(=O)N2CCN(CCNC(=O)C(=O)NCc3ccccc3)CC2)cc1,89,0.44,i,80,25
CC1C/C(=C/c2cccs2)C(=O)/C(=C/c2cccs2)C1 (stereo not drawn),76,-0.62,i,76,-2
Cc1cc(NO)c(C(C)C)cc1N=O,80,0.14,i,73,23
CC(Sc1nnc2ccccn12)C(=O)N1CCc2ccccc2C1 (stereo not drawn),91,0.12,i,91,-3
Cc1ccc(NC(=O)CC2SC(=O)N(c3ccccc3)C2=O)cc1 (stereo not drawn),84,-0.21,i,78,-3
CC1=NOC(=O)/C1=C\c1ccc(-c2cc(Cl)ccc2Cl)o1,2.5*,-0.018,i,3.0*,99*
COc1ccc(-n2cc(CNCCCn3ccnc3)c(-c3cccc(F)c3)n2)cc1,.,-0.69,i,.,100*
Cc1ccc(NC(=S)N(CCN(C)C)C(C)c2ccco2)cc1C (stereo not drawn),91,-0.29,i,90,46
N#Cc1cc2ccccc2nc1SCC(=O)Nc1ccccc1N1CCOCC1,73,0.37,+,84,-2
CCCN1CCCc2cc(CN)ccc21,14,-0.64,i,14,100*
O=C(Nc1ccc(Cl)c(C(F)(F)F)c1)NC1CC2CCCC(C1)N2C1CC1 (stereo not drawn),.,0.76,+,.,60*
CC(=O)c1ccc(N2CCN(C(=O)c3ccco3)C(C)C2)c(F)c1 (stereo not drawn),96,-0.22,i,92,64*
